Each block holds one compound with its values, some of them ahead of it.
Tests used:
Format in all cases: functional
Mus musculus [1] = experiment: Antitumor activity against L1210 leukemia in mice (Average weight per mouse on day 1.) at the dose of 113 mg/kg
Procedure, shortened: (§1)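 Male B6D2F1J mice (5–9 per group) received 10^5 L1210 cells i.p. on day 0 and drug from day 1, given qd×5 or q4d(2,6). Vehicles were sterile water, 0.05 M potassium phosphate pH 7.4, or 0.4% Tween 80/0.5% CMC/0.9% benzyl alcohol/0.9% saline. Read-out is average body weight per mouse (g) on day 1.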

Mus musculus [2] = experiment: Antitumor activity against L1210 leukemia in mice (Average weight per mouse on day 1.) at the dose of 267 mg/kg; procedure, shortened: as §1
Mus musculus [3] = experiment: Antitumor activity against L1210 leukemia in mice (Average 7-day weight change) at the dose of 267 mg/kg
Procedure, shortened: (§2)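 Male B6D2F1J mice, groups of five to nine, inoculated ip with 10^5 L1210 cells on day 0. Drug treatment started day 1 on qd×5 or q4d(2,6) schedule. Vehicles: ara-C in sterile water; the n-butyl phosphate ester in 0.05 M pH 7.4 potassium phosphate buffer; others as suspensions in 0.4% Tween 80/0.5% low-density CMC/0.9% benzyl alcohol/0.9% saline. Mice weighed days 1 and 7; 7-day weight change given as g/mouse and %.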

Mus musculus [4] = experiment: Antitumor activity against L1210 leukemia in mice (Average 7-day weight change (%)) at the dose of 267 mg/kg; procedure, shortened: as §2
Mus musculus [5] = experiment: Antitumor activity against L1210 leukemia in mice (Average 7-day weight change (%)) at the dose of 200 mg/kg; procedure, shortened: as §2
Mus musculus [6] = experiment: Antitumor activity against L1210 leukemia in mice (Percent increase in life span.) at the dose of 267 mg/kg (mice surviving 20 or more days)
Procedure, shortened: (§3)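 Male B6D2F1J mice, groups of 5–9, inoculated ip with 10^5 L1210 cells on day 0. Dosing starts day 1 on a qd×5 or q4d(2,6) schedule. Vehicles are sterile water, pH 7.4 0.05 M potassium phosphate buffer, or 0.4% Tween 80/0.5% CMC/0.9% benzyl alcohol/0.9% saline. %ILS = (T/C − 1)×100 from median survival. Weights taken days 1 and 7.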

Mus musculus [7] = experiment: Antitumor activity against L1210 leukemia in mice (Average 7-day weight change (%)) at the dose of 113 mg/kg; conditions: dose 133 mg/kg; in the assay text read “133 mg/kg” for “113 mg/kg”; procedure, shortened: as §2
Mus musculus [8] = experiment: Antitumor activity against L1210 leukemia in mice (Percent increase in life span.) at the dose of 113 mg/kg; procedure, shortened: as §3
Mus musculus [9] = experiment: Antitumor activity against L1210 leukemia in mice (Average weight per mouse on day 1.) at the dose of 200 mg/kg; procedure, shortened: as §1
Mus musculus [10] = experiment: Antitumor activity against L1210 leukemia in mice (Average 7-day weight change) at the dose of 113 mg/kg; procedure, shortened: as §2
Mus musculus [11] = experiment: Antitumor activity against L1210 leukemia in mice (Percent increase in life span.) at the dose of 200 mg/kg (mice surviving 20 or more days); procedure, shortened: as §3
Mus musculus [12] = experiment: Antitumor activity against L1210 leukemia in mice (Average 7-day weight change) at the dose of 200 mg/kg; procedure, shortened: as §2
B16 = experiment: Growth inhibition of B16 mouse melanoma cells in culture was determined; conditions: read-out: ID50 (the source's name)
Procedure, shortened: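 B16 mouse melanoma monolayers in McCoy's 5A with 10% whole fetal calf serum, streptomycin and penicillin, 37 °C, 5% CO2. Drugs were dissolved in 0.05 M pH 7.4 potassium phosphate buffer or Me2SO and dosed at regularly spaced concentrations, generally 10^-7 to 10^-3 M. Cells were counted after 48 h; ID50 versus untreated controls was read from dose–response curves, triplicate.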

L1210 = experiment: Growth inhibition of cultured L1210 mouse leukemia cells was determined; conditions: read-out: ID50 (the source's name)
Procedure, shortened: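 L1210 mouse leukemia cells in suspension in Eagle's MEM with 15% whole (non-dialyzed, non-heat-inactivated) fetal calf serum, antibiotics and 0.05 mM 2-mercaptoethanol, 37 °C, 5% CO2. Drugs in pH 7.4 phosphate buffer or Me2SO, generally 10^-7 to 10^-3 M. Coulter cell counts at 48 h; ID50 relative to untreated controls from dose–response curves, triplicate.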

Mus musculus [13] = experiment: Antitumor activity against L1210 leukemia in mice (Average 7-day weight change) at the dose of 115 mg/kg; procedure, shortened: as §2
Mus musculus [14] = experiment: Antitumor activity against L1210 leukemia in mice (Average weight per mouse on day 1.) at the dose of 230 mg/kg; procedure, shortened: as §1
Mus musculus [15] = experiment: Antitumor activity against L1210 leukemia in mice (Average 7-day weight change (%)) at the dose of 115 mg/kg; procedure, shortened: as §2
Mus musculus [16] = experiment: Antitumor activity against L1210 leukemia in mice (Percent increase in life span.) at the dose of 460 mg/kg (mice surviving 20 or more days); procedure, shortened: as §3
Mus musculus [17] = experiment: Antitumor activity against L1210 leukemia in mice (Average 7-day weight change) at the dose of 460 mg/kg; procedure, shortened: as §2
Mus musculus [18] = experiment: Antitumor activity against L1210 leukemia in mice (Average weight per mouse on day 1.) at the dose of 115 mg/kg; procedure, shortened: as §1
Mus musculus [19] = experiment: Antitumor activity against L1210 leukemia in mice (Percent increase in life span.) at the dose of 230 mg/kg; procedure, shortened: as §3
Mus musculus [20] = experiment: Antitumor activity against L1210 leukemia in mice (Average weight per mouse on day 1.) at the dose of 460 mg/kg; procedure, shortened: as §1
Mus musculus [21] = experiment: Antitumor activity against L1210 leukemia in mice (Average 7-day weight change (%)) at the dose of 460 mg/kg; procedure, shortened: as §2
Mus musculus [22] = experiment: Antitumor activity against L1210 leukemia in mice (Average 7-day weight change) at the dose of 230 mg/kg; procedure, shortened: as §2
Mus musculus [23] = experiment: Antitumor activity against L1210 leukemia in mice (Percent increase in life span.) at the dose of 115 mg/kg; procedure, shortened: as §3
Mus musculus [24] = experiment: Antitumor activity against L1210 leukemia in mice (Average 7-day weight change (%)) at the dose of 230 mg/kg; procedure, shortened: as §2
Mus musculus [25] = experiment: Antitumor activity against L1210 leukemia in mice (Average 7-day weight change (%)) at the dose of 130 mg/kg; procedure, shortened: as §2
Mus musculus [26] = experiment: Antitumor activity against L1210 leukemia in mice (Average weight per mouse on day 1.) at the dose of 390 mg/kg; procedure, shortened: as §1
Mus musculus [27] = experiment: Antitumor activity against L1210 leukemia in mice (Average 7-day weight change) at the dose of 130 mg/kg; procedure, shortened: as §2
Mus musculus [28] = experiment: Antitumor activity against L1210 leukemia in mice (Average 7-day weight change) at the dose of 260 mg/kg; procedure, shortened: as §2
Mus musculus [29] = experiment: Antitumor activity against L1210 leukemia in mice (Percent increase in life span.) at the dose of 260 mg/kg; procedure, shortened: as §3
Mus musculus [30] = experiment: Antitumor activity against L1210 leukemia in mice (Percent increase in life span.) at the dose of 390 mg/kg; procedure, shortened: as §3
Mus musculus [31] = experiment: Antitumor activity against L1210 leukemia in mice (Average weight per mouse on day 1.) at the dose of 260 mg/kg; procedure, shortened: as §1
Mus musculus [32] = experiment: Antitumor activity against L1210 leukemia in mice (Percent increase in life span.) at the dose of 130 mg/kg; procedure, shortened: as §3
Mus musculus [33] = experiment: Antitumor activity against L1210 leukemia in mice (Average 7-day weight change) at the dose of 390 mg/kg; procedure, shortened: as §2
Mus musculus [34] = experiment: Antitumor activity against L1210 leukemia in mice (Average 7-day weight change (%)) at the dose of 390 mg/kg; procedure, shortened: as §2
Mus musculus [35] = experiment: Antitumor activity against L1210 leukemia in mice (Average 7-day weight change (%)) at the dose of 260 mg/kg; procedure, shortened: as §2
Mus musculus [36] = experiment: Antitumor activity against L1210 leukemia in mice (Average weight per mouse on day 1.) at the dose of 130 mg/kg; procedure, shortened: as §1

Compound: CCCCCCCCCCCCCCCC(=O)O[C@H]1[C@@H]2Oc3nc(=N)ccn3[C@@H]2O[C@@H]1COP(=O)(O)OCCOCC
- Average weight (Mus musculus [1]): 24 g mouse-1
- Average weight (Mus musculus [2]): 24 g mouse-1
- Weight change (Mus musculus [3]): -3.6 g mouse-1
- Weight change (Mus musculus [4]): -16%
- Weight change (Mus musculus [5]): -16%
- ILS at 267 mg/kg (Mus musculus [6]): 150%
- Weight change (Mus musculus [7]): -11%
- ILS at 113 mg/kg (Mus musculus [8]): 112%
- Average weight (Mus musculus [9]): 24.4 g mouse-1
- Weight change (Mus musculus [10]): -2.6 g mouse-1
- ILS at 200 mg/kg (Mus musculus [11]): 137%
- Weight change (Mus musculus [12]): -4 g mouse-1

Compound: CCCCCCCCCCCCCCCC(=O)O[C@H]1[C@@H]2Oc3nc(=N)ccn3[C@@H]2O[C@@H]1COP(=O)(O)OCCCCCC
- Weight change (Mus musculus [13]): 2 g mouse-1
- Average weight (Mus musculus [14]): 22.2 g mouse-1
- Weight change (Mus musculus [15]): 10%
- ILS at 460 mg/kg (Mus musculus [16]): 75%
- Weight change (Mus musculus [17]): 2.8 g mouse-1
- Average weight (Mus musculus [18]): 20.6 g mouse-1
- ILS at 230 mg/kg (Mus musculus [19]): 37%
- Average weight (Mus musculus [20]): 19.8 g mouse-1
- Weight change (Mus musculus [21]): 14%
- Weight change (Mus musculus [22]): 1.8 g mouse-1
- ILS at 115 mg/kg (Mus musculus [23]): 25%
- Weight change (Mus musculus [24]): 8%

Compound: CCCCCCCCCCCCCCCC(=O)O[C@H]1[C@@H]2Oc3nc(=N)ccn3[C@@H]2O[C@@H]1COP(=O)(O)OCCCC
- Weight change (Mus musculus [25]): 4%
- Average weight (Mus musculus [26]): 24.5 g mouse-1
- Weight change (Mus musculus [27]): 0.9 g mouse-1
- Weight change (Mus musculus [28]): 0.9 g mouse-1
- ILS at 260 mg/kg (Mus musculus [29]): 62%
- ILS at 390 mg/kg (Mus musculus [30]): 74%
- Average weight (Mus musculus [31]): 22.8 g mouse-1
- ILS at 130 mg/kg (Mus musculus [32]): 62%
- Weight change (Mus musculus [33]): -1.6 g mouse-1
- Weight change (Mus musculus [34]): -7%
- Weight change (Mus musculus [35]): 4%
- Average weight (Mus musculus [36]): 23 g mouse-1

Compound: CCCCCCCCOP(=O)(O)OC[C@H]1O[C@@H](n2ccc(N)nc2=O)[C@@H](O)[C@@H]1O
- IC50 (B16): 360 µM
- IC50 (L1210): 11 µM

Compound: Nc1ccn([C@@H]2O[C@H](COP(=O)(O)OCC(O)COCc3ccccc3)[C@@H](O)[C@@H]2O)c(=O)n1 (stereo partly drawn)
- IC50 (B16): 25 µM
- IC50 (L1210): 1 µM

Compound: CCCCCCCCCCCCCCCCOP(=O)(O)OC[C@H]1O[C@@H](n2ccc(N)nc2=O)[C@@H](O)[C@@H]1O
- IC50 (L1210): 11 µM

Continued, values first:

- IC50 (B16): 1.5 µM
- IC50 (L1210): 0.35 µM
Compound: Nc1ccn([C@@H]2O[C@H](COP(=O)(O)O)[C@@H](O)[C@H]2O)c(=O)n1

- IC50 (B16): 26 µM
- IC50 (L1210): 0.65 µM
Compound: Nc1ccn([C@@H]2O[C@H](COP(=O)(O)OCC(O)CO)[C@@H](O)[C@@H]2O)c(=O)n1 (stereo partly drawn)

- IC50 (L1210): 7.8 µM
Compound: CCCCCCOP(=O)(O)OC[C@H]1O[C@@H](n2ccc(N)nc2=O)[C@@H](O)[C@@H]1O

- IC50 (B16): 70 µM
- IC50 (L1210): 4 µM
Compound: CCOP(=O)(O)OC[C@H]1O[C@@H](n2ccc(N)nc2=O)[C@@H](O)[C@@H]1O

— ChEMBL document CHEMBL1122008, “Lipophilic 5'-(alkyl phosphate) esters of 1-beta-D-arabinofuranosylcytosine and its N4-acyl and 2,2'-anhydro-3'-O-acyl derivatives as potential prodrugs” (1982)
